Laboratory results taken from ChEMBL document CHEMBL1949636, “Optimization of phenylacetic acid derivatives for balanced CRTH2 and DP dual antagonists” (Bioorg Med Chem Lett, 2012).
pIC50: −log10 of the molar value.

Legend:
[1] = target: T1, Prostaglandin D2 receptor 2 (Homo sapiens, UniProt Q9Y5Y4); experiment: Displacement of [3H]PGD2 from human CRTH2 receptor expressed in HEK293 cells by scintillation counting in presence of 0.5% BSA; type: cell-based
T1 sequence (Q9Y5Y4 whole entry): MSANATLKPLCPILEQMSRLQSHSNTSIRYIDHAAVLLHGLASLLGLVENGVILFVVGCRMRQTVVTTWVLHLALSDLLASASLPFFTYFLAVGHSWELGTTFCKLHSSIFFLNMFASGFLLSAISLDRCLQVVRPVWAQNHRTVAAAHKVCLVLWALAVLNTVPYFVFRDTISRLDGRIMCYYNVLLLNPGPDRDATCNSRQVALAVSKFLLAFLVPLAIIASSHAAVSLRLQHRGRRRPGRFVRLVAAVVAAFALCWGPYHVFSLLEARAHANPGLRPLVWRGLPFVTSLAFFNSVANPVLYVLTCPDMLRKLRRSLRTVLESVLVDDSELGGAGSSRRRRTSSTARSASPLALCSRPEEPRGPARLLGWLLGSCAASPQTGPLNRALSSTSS
Summary of the method: (§1)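 Radioligand binding to intact HEK 293 cells stably expressing human CRTH2 or DP. Cells incubated with [3H]-PGD2 and increasing compound concentrations in binding buffer containing 0.5% BSA. After washing, bound [3H]-PGD2 counted by scintillation. […] Mean of three experiments; standard deviation 30%.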

[2] = target: T2, Prostaglandin D2 receptor (Homo sapiens, UniProt Q13258); experiment: Displacement of [3H]PGD2 from human DP receptor expressed in HEK293 cells by scintillation counting in presence of 0.5% BSA; type: cell-based; summary of the method: as §1
T2 sequence (Q13258 whole entry): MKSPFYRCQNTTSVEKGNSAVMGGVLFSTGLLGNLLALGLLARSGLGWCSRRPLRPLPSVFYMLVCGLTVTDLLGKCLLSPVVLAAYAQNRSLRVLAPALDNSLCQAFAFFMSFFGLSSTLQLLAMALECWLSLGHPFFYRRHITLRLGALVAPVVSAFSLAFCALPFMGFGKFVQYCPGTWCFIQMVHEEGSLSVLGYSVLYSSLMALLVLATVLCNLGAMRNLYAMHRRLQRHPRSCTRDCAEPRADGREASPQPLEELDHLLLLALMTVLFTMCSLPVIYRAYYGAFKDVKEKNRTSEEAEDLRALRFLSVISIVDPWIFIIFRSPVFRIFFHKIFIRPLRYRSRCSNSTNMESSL

[3] = target: T2, Prostaglandin D2 receptor; experiment: Displacement of [3H]PGD2 from human DP receptor expressed in HEK293 cells by scintillation counting in presence of 50% plasma; type: cell-based
Summary of the method: (§2)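 Whole-cell [3H]-PGD2 binding on HEK 293 cells stably expressing human CRTH2 or DP, run in binding buffer containing 50% human plasma. Test compound added at increasing concentrations. Cells washed, and remaining bound radioligand measured by scintillation counting. Mean of three experiments; standard deviation 30%.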

[4] = target: T3, Prostaglandin D2 receptor (Homo sapiens) (UniProt Q13258); experiment: Antagonist activity at DP receptor in PGD2-stimulated human platelets in 80% whole blood assessed as inhibition of IBMX-stimulated cAMP production preincubated for 30 mins prior PGD2 stimulation measured after 60 mins by immunoassay; type: functional, tissue-based
T3 sequence (whole entry): T2 sequence (Q13258 whole entry)
Summary of the method: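 IBMX added to human whole blood at 1 mM final. Treated blood incubated with antagonist 30 min at 37 °C, then transferred to PGD2 at various concentrations for 60 min at 37 °C. Blood lysed and cAMP measured by direct immunoassay. PGD2-stimulated cAMP curves fitted with a Hill model.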

[5] = target: T4, Prostaglandin D2 receptor 2 (Homo sapiens) (UniProt Q9Y5Y4); experiment: Antagonist activity at CRTH2 receptor in human eosinophol assessed as inhibition of PGD2-induced eosinophol shape change preincubated for 10 mins prior PGD2 stimulation measured after 10 mins by FACS flow cytometry; type: functional
T4 sequence (whole entry): T1 sequence (Q9Y5Y4 whole entry)
Summary of the method: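 Granulocytes enriched from normal donor peripheral blood by density-gradient centrifugation; erythrocytes removed by ACK lysis. Cells pre-incubated 10 min at room temperature with antagonist or vehicle (0.05% DMSO), then stimulated with PGD2 (600–0.003 nM, 1:3 dilution) 10 min at 37 °C. Fixed in 1% final paraformaldehyde. Eosinophils gated as FL2-positive; geometric mean forward scatter used to derive IC50.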

[6] = target: T1, Prostaglandin D2 receptor 2; experiment: Displacement of [3H]PGD2 from human CRTH2 receptor expressed in HEK293 cells by scintillation counting in presence of 50% plasma; type: cell-based; summary of the method: as §2

SMILES	pIC50 [1]	pIC50 [2]	pIC50 [3]	Kb [4] [nM]	Kb [5] [nM]	pIC50 [6]
CCCCNC(=O)c1ccc(S(=O)(=O)c2ccc(CC(=O)O)cc2)c(NS(=O)(=O)c2ccc(Cl)cc2Cl)c1	6.40	< 5.00	–	–	–	–
CCCCNC(=O)c1ccc(Cc2ccc(CC(=O)O)cc2OC)c(NS(=O)(=O)c2ccc(Cl)cc2Cl)c1	8.70	8.22	–	–	–	–
CCCCNC(=O)c1ccc(Oc2ccc(CC(=O)O)cn2)c(NS(=O)(=O)c2ccc(Cl)cc2Cl)c1	6.51	6.32	–	–	–	–
CCCCNC(=O)c1ccc(Oc2ccc3c(CC(=O)O)coc3c2)c(NS(=O)(=O)c2ccc(Cl)cc2Cl)c1	8.30	8.30	–	–	–	–
CCCCNC(=O)c1ccc(Sc2ccc(CC(=O)O)cc2)c(NS(=O)(=O)c2ccc(Cl)cc2Cl)c1	7.68	6.20	–	–	–	–
CCCCNC(=O)c1ccc([S+]([O-])c2ccc(CC(=O)O)cc2)c(NS(=O)(=O)c2ccc(Cl)cc2Cl)c1 (stereo not drawn)	6.18	< 5.00	–	–	–	–
CCCCNC(=O)c1ccc(Oc2ccc3c(CC(=O)O)c[nH]c3c2)c(NS(=O)(=O)c2ccc(Cl)cc2Cl)c1	8.52	7.08	–	–	–	–
CCCCNC(=O)c1ccc(Oc2ccc3c(c2)OCC3CC(=O)O)c(NS(=O)(=O)c2ccc(Cl)cc2Cl)c1 (stereo not drawn)	6.24	6.82	–	–	–	–
CCCCNC(=O)c1ccc(Oc2ccc(CC(=O)O)nc2)c(NS(=O)(=O)c2ccc(Cl)cc2Cl)c1	8.00	6.64	–	–	–	–
CCCCNC(=O)c1ccc(Oc2ccc3c(ccn3CC(=O)O)c2)c(NS(=O)(=O)c2ccc(Cl)cc2Cl)c1	8.70	7.54	–	–	–	–

Results, then the molecule that gave them:

pIC50 [1]	pIC50 [2]	pIC50 [3]	Kb [4] [nM]	Kb [5] [nM]	pIC50 [6]	SMILES
8.70	8.00	6.96	50	0.18	7.70	CCCc1nc(-c2ccc(Oc3ccc(CC(=O)O)cc3OC)c(NS(=O)(=O)c3ccc(Cl)cc3Cl)c2)c[nH]1
8.70	8.40	7.34	5	0.084	8.10	CCCc1cc(-c2ccc(Oc3ccc(CC(=O)O)cc3OC)c(NS(=O)(=O)c3ccc(Cl)cc3Cl)c2)n[nH]1
6.11	7.64	–	–	–	–	CCc1noc(-c2ccc(Oc3ccc(CC(=O)O)cc3OC)c(NS(=O)(=O)c3ccc(Cl)cc3Cl)c2)n1
8.40	8.00	–	–	–	–	CCCc1nc(-c2ccc(Oc3ccc(CC(=O)O)cc3OC)c(NS(=O)(=O)c3ccc(Cl)cc3Cl)c2)n[nH]1
8.22	7.82	–	–	–	–	CCc1nc(-c2ccc(Oc3ccc(CC(=O)O)cc3OC)c(NS(=O)(=O)c3ccc(Cl)cc3Cl)c2)n[nH]1
